Converted amounts (≈) assume the structure as drawn. Blank lines part the entries; values can stand above or below the molecule they belong to.
Key:
[1] = system: 1-F12; test: icELISA with mAb 1-F12; assay type: binding, Balb/c mice; details: for CR: CR%=IC50 6-GG/IC50 test compound x100%
In short: (§1)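 Ascites-derived mAbs (caprylic acid–ammonium sulfate purified) from female Balb/c mice immunized with hapten–BSA. Plates coated with hapten–OVA in carbonate buffer (0.5 mol L−1, pH 9.6), blocked with 5% skim milk, washed with PBST, and detected with goat anti-mouse IgG-HRP; reaction stopped with 2 mol L−1 H2SO4. Analyte stocks (1 mg/mL, 70% methanol) were diluted in 10% methanol-PBS. IC50 values were fitted, and cross-reactivity was calculated for capsaicinoids, gingerol derivatives and eight other compounds.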

[2] = system: 1-G12; test: icELISA with mAb 1-G12; assay type: binding, Balb/c mice; details: for CR: CR%=IC50 6-GG/IC50 test compound x100%
In short: as §1

[3] = system: 1-D6; test: icELISA with mAb 1-D6; assay type: binding, Balb/c mice; details: for CR: CR%=IC50 6-GG/IC50 test compound x100%
In short: as §1

[4] = system: 2-LD2; test: icELISA with mAb 2-LD2; assay type: binding
[5] = system: 3-LD3; test: icELISA with mAb 3-LD3; assay type: binding
[6] = system: 4-AT4; test: icELISA with mAb 4-AT4; assay type: binding
[7] = system: 5-3H1; test: icELISA with mAb 5-3H1; assay type: binding
[8] = system: 5-D8; test: icELISA with mAb 5-D8; assay type: binding
[9] = system: 6-AT6; test: icELISA with mAb 6-AT6; assay type: binding
[10] = mAb 1-F12, specific evaluation (Table 1, Fig. 3B)
[11] = mAb 1-G12, specific evaluation (Table 1, Fig. 3D)
[12] = mAb 1-D6, specific evaluation (Table 1, Fig. 3C)
[13] = coating antigen Hapten 1-OVA, mAb 1-F12
[14] = coating antigen Hapten 2-OVA, mAb 1-F12
[15] = coating antigen Hapten 3-OVA, mAb 1-F12
[16] = coating antigen Hapten 4-OVA, mAb 1-F12
[17] = coating antigen Hapten 5-OVA, mAb 1-F12 (optimal combination)
[18] = coating antigen Hapten 6-OVA, mAb 1-F12
[19] = coating antigen Hapten 1-OVA, mAb 1-G12
[20] = coating antigen Hapten 2-OVA, mAb 1-G12
[21] = coating antigen Hapten 3-OVA, mAb 1-G12
[22] = coating antigen Hapten 4-OVA, mAb 1-G12
[23] = coating antigen Hapten 5-OVA, mAb 1-G12
[24] = coating antigen Hapten 6-OVA, mAb 1-G12
[25] = coating antigen Hapten 1-OVA, mAb 1-D6
[26] = coating antigen Hapten 2-OVA, mAb 1-D6
[27] = coating antigen Hapten 3-OVA, mAb 1-D6
[28] = coating antigen Hapten 4-OVA, mAb 1-D6
[29] = coating antigen Hapten 5-OVA, mAb 1-D6
[30] = coating antigen Hapten 6-OVA, mAb 1-D6

Structure (SMILES): CCCCCCCC(=O)CCc1cc(OC)c(O)c(C(=O)O)c1 [2-hydroxy-3-methoxy-5-(3-oxodecyl) benzoic acid]
- IC50 [1, 10]: >4 µg/mL
- CR ([1]; mAb 1-F12): <12.66%
- IC50 [2, 11]: >4 µg/mL
- CR ([2]; mAb 1-G12): <14.01%
- IC50 [3, 12]: 1.9528 µg/mL (≈ 6.06 µM)
- CR ([3]; mAb 1-D6): 3.03%

Structure (SMILES): COc1cc(CNC(=O)CCCC/C=C/C(C)C)ccc1O [CPC, Capsaicin]
- IC50 [1, 13]: 0.58442 µg/mL (≈ 1.91 µM)
- IC50 [1, 14]: >4 µg/mL
- IC50 [1, 15]: >4 µg/mL
- IC50 [1, 16]: 0.79654 µg/mL (≈ 2.61 µM)
- IC50 [1, 17]: 0.48151 µg/mL
- IC50 [1, 18]: 1.35443 µg/mL (≈ 4.43 µM)
- CR ([1]; mAb 1-F12): 86.62%
- IC50 [2, 19]: 1.22906 µg/mL (≈ 4.02 µM)
- IC50 [2, 20]: >4 µg/mL
- IC50 [2, 21]: >4 µg/mL
- IC50 [2, 22]: 0.83506 µg/mL (≈ 2.73 µM)
- IC50 [2, 23]: 0.33939 µg/mL (≈ 1.11 µM)
- IC50 [2, 24]: 0.66185 µg/mL (≈ 2.17 µM)
- IC50 [2, 11]: 1.22906 µg/mL (≈ 4.02 µM)
- CR ([2]; mAb 1-G12): 45.61%
- IC50 [3, 25]: >4 µg/mL
- IC50 [3, 26]: >4 µg/mL
- IC50 [3, 27]: >4 µg/mL
- IC50 [3, 28]: 0.91716 µg/mL (≈ 3 µM)
- IC50 [3, 29]: 0.93917 µg/mL (≈ 3.08 µM)
- IC50 [3, 30]: 0.26434 µg/mL (≈ 0.866 µM)
- IC50 [3, 12]: >4 µg/mL
- CR ([3]; mAb 1-D6): <1.48%
- IC50 ([4]; coating antigen Hapten 1-OVA): 0.11875 µg/mL (≈ 0.389 µM)
- IC50 ([4]; coating antigen Hapten 2-OVA): 0.00961 µg/mL (≈ 0.0315 µM)
- IC50 ([4]; coating antigen Hapten 3-OVA): 0.01715 µg/mL (≈ 0.0562 µM)
- IC50 ([4]; coating antigen Hapten 4-OVA): 0.00119 µg/mL (≈ 0.0039 µM)
- IC50 ([5]; coating antigen Hapten 2-OVA): 0.01016 µg/mL (≈ 0.0333 µM)
- IC50 ([5]; coating antigen Hapten 3-OVA): 0.03008 µg/mL (≈ 0.0985 µM)
- IC50 ([5]; coating antigen Hapten 4-OVA): 0.00387 µg/mL (≈ 0.0127 µM)
- IC50 ([6]; coating antigen Hapten 1-OVA): 0.00502 µg/mL (≈ 0.0164 µM)
- IC50 ([6]; coating antigen Hapten 2-OVA): 0.13283 µg/mL (≈ 0.435 µM)
- IC50 ([6]; coating antigen Hapten 3-OVA): 0.27036 µg/mL (≈ 0.885 µM)
- IC50 ([6]; coating antigen Hapten 4-OVA): 0.00651 µg/mL (≈ 0.0213 µM)
- IC50 ([6]; coating antigen Hapten 5-OVA): 0.00379 µg/mL (≈ 0.0124 µM)
- IC50 ([7]; coating antigen Hapten 1-OVA): 1.15967 µg/mL (≈ 3.8 µM)
- IC50 ([7]; coating antigen Hapten 2-OVA): 0.547 µg/mL (≈ 1.79 µM)
- IC50 ([7]; coating antigen Hapten 3-OVA): 0.79417 µg/mL (≈ 2.6 µM)
- IC50 ([7]; coating antigen Hapten 4-OVA): 0.02586 µg/mL (≈ 0.0847 µM)
- IC50 ([7]; coating antigen Hapten 5-OVA): 0.10327 µg/mL (≈ 0.338 µM)
- IC50 ([8]; coating antigen Hapten 1-OVA): 0.03987 µg/mL (≈ 0.131 µM)
- IC50 ([8]; coating antigen Hapten 2-OVA): 0.54041 µg/mL (≈ 1.77 µM)
- IC50 ([8]; coating antigen Hapten 3-OVA): 0.56457 µg/mL (≈ 1.85 µM)
- IC50 ([8]; coating antigen Hapten 4-OVA): 0.02878 µg/mL (≈ 0.0942 µM)
- IC50 ([8]; coating antigen Hapten 5-OVA): 0.04559 µg/mL (≈ 0.149 µM)
- IC50 ([9]; coating antigen Hapten 1-OVA): >4 µg/mL
- IC50 ([9]; coating antigen Hapten 2-OVA): >4 µg/mL
- IC50 ([9]; coating antigen Hapten 3-OVA): >4 µg/mL
- IC50 ([9]; coating antigen Hapten 4-OVA): >4 µg/mL
- IC50 ([9]; coating antigen Hapten 5-OVA): >4 µg/mL
- IC50 ([9]; coating antigen Hapten 6-OVA): >4 µg/mL

The next lines start with results.

- IC50 [1, 10]: >4 µg/mL
- IC50 [2, 11]: >4 µg/mL
- IC50 [3, 12]: >4 µg/mL
Structure (SMILES): COc1cccc(CNC(=O)CC#N)c1 [2-Cyano-N-(3-methoxybenzyl) acetamide]
- CR ([1]; mAb 1-F12): <12.66%
- CR ([2]; mAb 1-G12): <14.01%
- CR ([3]; mAb 1-D6): <1.48%

- IC50 [1, 10]: >4 µg/mL
- IC50 [2, 11]: >4 µg/mL
- IC50 [3, 12]: 2.17533 µg/mL (≈ 11.1 µM)
Structure (SMILES): COc1cc(CCC(=O)O)ccc1O [3-(4-Hydroxy-3-methoxyphenyl) propionic Acid]
- CR ([1]; mAb 1-F12): <12.66%
- CR ([2]; mAb 1-G12): <14.01%
- CR ([3]; mAb 1-D6): 2.72%

- IC50 [1, 13]: 0.55714 µg/mL (≈ 1.81 µM)
- IC50 [1, 14]: >4 µg/mL
- IC50 [1, 15]: >4 µg/mL
- IC50 [1, 16]: 0.41585 µg/mL (≈ 1.35 µM)
- IC50 [1, 17]: 0.14358 µg/mL
- IC50 [1, 18]: 0.8841 µg/mL (≈ 2.88 µM)
- IC50 [1, 10]: 0.55714 µg/mL (≈ 1.81 µM)
- IC50 [2, 19]: 0.70085 µg/mL (≈ 2.28 µM)
- IC50 [2, 20]: >4 µg/mL
- IC50 [2, 21]: >4 µg/mL
- IC50 [2, 22]: 0.72469 µg/mL (≈ 2.36 µM)
- IC50 [2, 23]: 0.37358 µg/mL (≈ 1.22 µM)
- IC50 [2, 24]: 0.35151 µg/mL (≈ 1.14 µM)
- IC50 [2, 11]: 0.70085 µg/mL (≈ 2.28 µM)
- IC50 [3, 25]: 0.96982 µg/mL (≈ 3.15 µM)
- IC50 [3, 26]: >4 µg/mL
- IC50 [3, 27]: >4 µg/mL
- IC50 [3, 28]: 0.70128 µg/mL (≈ 2.28 µM)
- IC50 [3, 29]: 0.58873 µg/mL (≈ 1.91 µM)
- IC50 [3, 30]: 0.16792 µg/mL (≈ 0.546 µM)
- IC50 [3, 12]: 0.96982 µg/mL (≈ 3.15 µM)
- IC50 ([6]; coating antigen Hapten 1-OVA): 0.00581 µg/mL (≈ 0.0189 µM)
- IC50 ([6]; coating antigen Hapten 2-OVA): 0.05733 µg/mL (≈ 0.186 µM)
- IC50 ([6]; coating antigen Hapten 3-OVA): 0.25387 µg/mL (≈ 0.826 µM)
- IC50 ([6]; coating antigen Hapten 4-OVA): 0.01068 µg/mL (≈ 0.0347 µM)
- IC50 ([6]; coating antigen Hapten 5-OVA): 0.00313 µg/mL (≈ 0.0102 µM)
- IC50 ([7]; coating antigen Hapten 1-OVA): 0.01598 µg/mL (≈ 0.052 µM)
- IC50 ([7]; coating antigen Hapten 2-OVA): 0.10263 µg/mL (≈ 0.334 µM)
- IC50 ([7]; coating antigen Hapten 3-OVA): 0.25386 µg/mL (≈ 0.826 µM)
- IC50 ([7]; coating antigen Hapten 4-OVA): 0.01135 µg/mL (≈ 0.0369 µM)
- IC50 ([7]; coating antigen Hapten 5-OVA): 0.03124 µg/mL (≈ 0.102 µM)
- IC50 ([8]; coating antigen Hapten 1-OVA): 0.00582 µg/mL (≈ 0.0189 µM)
- IC50 ([8]; coating antigen Hapten 2-OVA): 0.16652 µg/mL (≈ 0.542 µM)
- IC50 ([8]; coating antigen Hapten 3-OVA): 0.05575 µg/mL (≈ 0.181 µM)
- IC50 ([8]; coating antigen Hapten 4-OVA): 0.0109 µg/mL (≈ 0.0355 µM)
- IC50 ([8]; coating antigen Hapten 5-OVA): 0.01319 µg/mL (≈ 0.0429 µM)
- IC50 ([9]; coating antigen Hapten 1-OVA): >4 µg/mL
- IC50 ([9]; coating antigen Hapten 2-OVA): >4 µg/mL
- IC50 ([9]; coating antigen Hapten 3-OVA): >4 µg/mL
- IC50 ([9]; coating antigen Hapten 4-OVA): >4 µg/mL
- IC50 ([9]; coating antigen Hapten 5-OVA): 1.46054 µg/mL (≈ 4.75 µM)
- IC50 ([9]; coating antigen Hapten 6-OVA): >4 µg/mL
Structure (SMILES): COc1cc(CNC(=O)CCCCCCC(C)C)ccc1O [DCPC, dihydrocapsaicin]
- CR ([1]; mAb 1-F12): 90.86%
- CR ([2]; mAb 1-G12): 79.99%
- CR ([3]; mAb 1-D6): 6.10%
- IC50 ([4]; coating antigen Hapten 1-OVA): 0.00947 µg/mL (≈ 0.0308 µM)
- IC50 ([4]; coating antigen Hapten 2-OVA): 0.00485 µg/mL (≈ 0.0158 µM)
- IC50 ([4]; coating antigen Hapten 3-OVA): 0.00154 µg/mL (≈ 0.00501 µM)
- IC50 ([4]; coating antigen Hapten 4-OVA): 0.00073 µg/mL (≈ 0.00237 µM)
- IC50 ([5]; coating antigen Hapten 2-OVA): 0.00124 µg/mL (≈ 0.00403 µM)
- IC50 ([5]; coating antigen Hapten 3-OVA): 0.00062 µg/mL (≈ 0.00202 µM)
- IC50 ([5]; coating antigen Hapten 4-OVA): 0.00184 µg/mL (≈ 0.00599 µM)
